Experimental findings from ChEMBL document CHEMBL3526048, “In vitro metabolism of rivoglitazone, a novel peroxisome proliferator-activated receptor γ agonist, in rat, monkey, and human liver microsomes and freshly isolated hepatocytes” (Drug Metab Dispos, 2011) are described below.

Data set [1] deals with T1, UDP-glucuronosyltransferase 2B7 (Homo sapiens, UniProt P16662).
T1 sequence (P16662 whole entry): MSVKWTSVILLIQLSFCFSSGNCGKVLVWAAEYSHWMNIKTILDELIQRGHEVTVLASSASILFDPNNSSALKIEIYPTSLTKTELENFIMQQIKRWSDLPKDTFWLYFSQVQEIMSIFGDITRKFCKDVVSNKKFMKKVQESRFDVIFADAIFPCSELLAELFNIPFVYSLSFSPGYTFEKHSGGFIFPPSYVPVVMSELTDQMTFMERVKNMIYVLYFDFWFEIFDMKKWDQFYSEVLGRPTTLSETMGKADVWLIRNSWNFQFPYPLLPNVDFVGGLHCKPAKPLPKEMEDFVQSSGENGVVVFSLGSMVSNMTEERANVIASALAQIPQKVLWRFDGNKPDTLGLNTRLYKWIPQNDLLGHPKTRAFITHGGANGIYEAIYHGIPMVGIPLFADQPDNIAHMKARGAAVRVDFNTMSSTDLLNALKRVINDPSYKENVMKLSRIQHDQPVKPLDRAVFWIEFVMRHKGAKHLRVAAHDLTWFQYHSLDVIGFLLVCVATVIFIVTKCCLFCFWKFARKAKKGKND
Kind of data set: Activity of human UGT2B7 expressed in microsomes isolated from baculovirus infected insect cell assessed as enzyme-mediated 5-hydroxy-5-(4-((6-methoxy-1-methyl-1H-benzo[d]imidazol-2-yl)methoxy)benzyl)thiazolidine-2,4-dione formation at 20 uM after 4 hrs by radio-HPLC/LC-MS/MS analysis in presence of NADPH-generating system and NADPH-generating system/SAM in presence of UDPGA and UDPGA/SAM. The format is ADME.

Data set [2] can be described thus: Drug metabolism in rat hepatocytes assessed as formation of 5-(4-((6-methoxy-1H-benzo[d]imidazol-2-yl)methoxy)benzyl)thiazolidine-2,4-dione at 30 uM after 3 hrs by radio-HPLC/LC-MS/MS analysis in presence of NADPH-generating system and NADPH-generating system/SAM. It is filed as ADME, cell-based, Hepatocyte.
The target in the next data set is T2, Cytochrome P450 1A2 (Homo sapiens, UniProt P05177).
T2 sequence (P05177 whole entry): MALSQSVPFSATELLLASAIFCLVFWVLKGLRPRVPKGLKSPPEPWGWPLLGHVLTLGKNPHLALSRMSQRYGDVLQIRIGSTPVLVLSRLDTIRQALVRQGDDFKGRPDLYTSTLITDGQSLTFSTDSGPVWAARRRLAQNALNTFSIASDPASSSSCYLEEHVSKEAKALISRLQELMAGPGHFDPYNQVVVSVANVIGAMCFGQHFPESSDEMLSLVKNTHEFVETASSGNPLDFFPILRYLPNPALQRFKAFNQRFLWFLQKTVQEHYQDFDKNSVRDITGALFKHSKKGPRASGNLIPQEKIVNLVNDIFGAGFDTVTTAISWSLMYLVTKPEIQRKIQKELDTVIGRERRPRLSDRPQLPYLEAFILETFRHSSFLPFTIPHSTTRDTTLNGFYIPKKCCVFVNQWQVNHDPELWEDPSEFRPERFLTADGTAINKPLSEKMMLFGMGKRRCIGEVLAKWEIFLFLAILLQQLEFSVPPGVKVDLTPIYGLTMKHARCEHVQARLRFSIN
The experiment in a line: Activity of human CYP1A2 expressed in microsomes isolated from baculovirus infected insect cell assessed as enzyme-mediated (2S,3S,4S,5R,6R)-3,4,5-trihydroxy-6-(5-(4-((6-methoxy-1-methyl-1H-benzo[d]imidazol-2-yl)methoxy)benzyl)-2,4-dioxothiazolidin-3-yl)tetrahydro-2H-pyran-2-carboxylic acid formation at 20 uM after 2 hrs by radio-HPLC/LC-MS/MS analysis in presence of UDPGA and UDPGA/SAM. The format is ADME.

Data set [3] deals with T1, UDP-glucuronosyltransferase 2B7. Kind of data set: Activity of human UGT2B7 expressed in microsomes isolated from baculovirus infected insect cell assessed as enzyme-mediated 2-hydroxy-3-(4-((6-methoxy-1-methyl-1H-benzo[d]imidazol-2-yl)methoxy)phenyl)propanamide formation at 20 uM after 4 hrs by radio-HPLC/LC-MS/MS analysis in presence of NADPH-generating system and NADPH-generating system/SAM in presence of UDPGA and UDPGA/SAM. The format is ADME.

A short description of data set [4]: Drug metabolism in cynomolgus monkey liver microsomes assessed as formation of 3-(4-((6-methoxy-1-methyl-1H-benzo[d]imidazol-2-yl)methoxy)phenyl)-2-(methylthio)propanamide at 20 uM after 2 hrs by radio-HPLC/LC-MS/MS analysis in presence of NADPH-generating system/SAM. The format is ADME, Macaca fascicularis.
Data set [5] addresses T3, UDP-glucuronosyltransferase 1A4 (Homo sapiens, UniProt P22310).
T3 sequence (P22310 whole entry): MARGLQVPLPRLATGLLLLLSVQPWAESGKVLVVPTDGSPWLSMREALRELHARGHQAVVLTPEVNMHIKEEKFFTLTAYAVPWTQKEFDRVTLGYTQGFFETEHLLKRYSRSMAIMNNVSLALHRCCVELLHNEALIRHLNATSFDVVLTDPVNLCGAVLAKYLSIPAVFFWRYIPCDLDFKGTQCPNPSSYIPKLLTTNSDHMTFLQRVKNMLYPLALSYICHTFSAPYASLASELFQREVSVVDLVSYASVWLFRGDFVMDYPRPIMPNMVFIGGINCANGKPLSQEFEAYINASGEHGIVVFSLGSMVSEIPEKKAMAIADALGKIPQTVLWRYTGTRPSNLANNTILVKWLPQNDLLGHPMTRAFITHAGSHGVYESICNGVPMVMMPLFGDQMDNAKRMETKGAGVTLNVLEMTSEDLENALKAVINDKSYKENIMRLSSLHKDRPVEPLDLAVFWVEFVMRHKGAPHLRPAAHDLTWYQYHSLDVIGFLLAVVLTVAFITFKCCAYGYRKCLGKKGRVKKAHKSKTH
Kind of data set: Activity of human UGT1A4 expressed in microsomes isolated from baculovirus infected insect cell assessed as enzyme-mediated 2-mercapto-3-(4-((6-methoxy-1-methyl-1H-benzo[d]imidazol-2-yl)methoxy)phenyl)propanoic acid formation at 20 uM after 4 hrs by radio-HPLC/LC-MS/MS analysis in presence of UDPGA. The format is ADME.

In a further data set the target is Cytochrome P450 2C9 (Homo sapiens, UniProt P11712). The experiment in a line: Activity of human CYP2C9 expressed in microsomes isolated from baculovirus infected insect cell assessed as enzyme-mediated 5-(4-((6-methoxy-1H-benzo[d]imidazol-2-yl)methoxy)benzyl)thiazolidine-2,4-dione formation at 20 uM after 2 hrs by radio-HPLC/LC-MS/MS analysis in presence of NADPH-generating system and NADPH-generating system/SAM. It is filed as ADME.

A short description of data set [6]: Retention time of the compound by LC-MS/MS analysis. It is filed as physicochemical. The procedure, abridged:
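LC-MS/MS used a YMC-Pack ODS-A column (1.5 × 150 mm, 5 μm) at 30°C, 0.1 ml/min. Mobile phase was water and acetonitrile, each with 0.01% TFA. Gradient: 12→60% B over 30 min, →90% B over 5 min, hold 5 min. Detection was UV 220 nm with positive ESI Q-TOF (capillary 3300 V, cone 45 V), collision energy 20 eV and xenon as collision gas.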

Cytochrome P450 2C9, sequence (P11712 whole entry): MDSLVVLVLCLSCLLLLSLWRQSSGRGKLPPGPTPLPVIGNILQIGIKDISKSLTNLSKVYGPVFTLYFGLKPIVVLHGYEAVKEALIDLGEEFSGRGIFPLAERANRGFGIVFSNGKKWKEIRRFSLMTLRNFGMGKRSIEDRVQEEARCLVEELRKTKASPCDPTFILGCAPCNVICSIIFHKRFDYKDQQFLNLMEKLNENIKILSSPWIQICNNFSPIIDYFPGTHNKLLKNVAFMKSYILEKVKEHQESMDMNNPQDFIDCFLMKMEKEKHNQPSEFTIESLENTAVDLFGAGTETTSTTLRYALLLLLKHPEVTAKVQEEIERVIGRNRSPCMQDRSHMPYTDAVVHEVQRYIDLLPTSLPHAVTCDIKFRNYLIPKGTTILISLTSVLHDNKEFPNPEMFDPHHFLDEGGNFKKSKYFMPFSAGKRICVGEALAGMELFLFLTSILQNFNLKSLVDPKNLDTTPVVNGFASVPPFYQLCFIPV

As to `COc1ccc2nc(COc3ccc(C[14CH]4SC(=O)NC4=O)cc3)n(C)c2c1.Cl` (racemic), the Drug metabolism entry in data set [1] is given as “metabolite_not_detected”; in data set [2] it was “metabolite_detected”; at Cytochrome P450 1A2, “metabolite_not_detected”; in data set [3], “metabolite_not_detected”; in data set [4], “metabolite_detected”; in data set [5], “metabolite_not_detected”. At Cytochrome P450 2C9, the Drug metabolism result is “metabolite_detected”.
In data set [6], `COc1ccc2nc(COc3ccc(CC(S)C(=O)O)cc3)n(C)c2c1` (stereo not drawn) came in with a Retention_time of 23.9 min.
